Assay results from ChEMBL document CHEMBL1811814, “Synthesis and evaluation of indole, pyrazole, chromone and pyrimidine based conjugates for tumor growth inhibitory activities--development of highly efficacious cytotoxic agents” (Eur J Med Chem, 2010).

Key:
Assay type in all cases: functional
HCT-15 = test: Growth inhibition of human HCT15 cells
HT-29 [1] = test: Growth inhibition of human HT-29 cells
SF-268 [2] = test: Growth inhibition of human SF268 cells
SF-539 = test: Growth inhibition of human SF539 cells
SNB-75 [3] = test: Growth inhibition of human SNB75 cells
SK-MEL-2 [4] = test: Growth inhibition of human SK-MEL-2 cells
SK-MEL-5 = test: Growth inhibition of human SK-MEL-5 cells
UACC-257 = test: Growth inhibition of human UACC257 cells
UACC-62 [5] = test: Growth inhibition of human UACC62 cells
IGROV-1 [6] = test: Growth inhibition of human IGROV1 cells
Procedure, shortened: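 Follow-up panel testing at five concentrations (10^-4, 10^-5, 10^-6, 10^-7 and 10^-8 M) across the 60 human tumor cell lines. GI50 was obtained for each line from the concentration-response data, with the panel average GI50 also reported.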

OVCAR-3 = test: Growth inhibition of human OVCAR3 cells
OVCAR-4 = test: Growth inhibition of human OVCAR4 cells
SK-OV-3 = test: Growth inhibition of human SKOV3 cells
786-0 [7] = test: Growth inhibition of human 786-0 cells
ACHN = test: Growth inhibition of human ACHN cells
[8] = Growth inhibition of human Hs 578T cells
BT-549 [9] = test: Growth inhibition of human BT549 cells
T47D = test: Growth inhibition of human T47D cells
HL-60(TB) = test: Growth inhibition of human HL-60(TB) cells assessed tumor cell growth at 10^-5 M; design: scale not given: the % may be the effect or the level left
Procedure, shortened: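 HL-60(TB), part of the 60-line panel, tested at a single concentration of 10^-5 M. The read-out is percent tumor cell growth relative to untreated growth.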

K562 = test: Growth inhibition of human K562 cells assessed tumor cell growth at 10^-5 M; design: scale not given: the % may be the effect or the level left
Procedure, shortened: (§1)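 NCI 60-human-tumor-cell-line panel screen. Each compound was tested at a single concentration of 10^-5 M, and percent growth of tumor cells was recorded for each cell line. Growth inhibition was expressed from these percent-growth values.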

[10] = Growth inhibition of human […] cells assessed tumor cell growth at 10^-5 M; design: scale not given: the % may be the effect or the level left; procedure, shortened: as §1
NCI-H226 [11] = test: Growth inhibition of human NCI-H226 cells assessed tumor cell growth at 10^-5 M; design: scale not given: the % may be the effect or the level left; procedure, shortened: as §1
NCI-H23 [12] = test: Growth inhibition of human NCI-H23 cells assessed tumor cell growth at 10^-5 M; design: scale not given: the % may be the effect or the level left; procedure, shortened: as §1
NCI-H322M [13] = test: Growth inhibition of human NCI-H322M cells assessed tumor cell growth at 10^-5 M; design: scale not given: the % may be the effect or the level left; procedure, shortened: as §1
NCI-H522 = test: Growth inhibition of human NCI-H522 cells assessed tumor cell growth at 10^-5 M; design: scale not given: the % may be the effect or the level left; procedure, shortened: as §1
COLO 205 = test: Growth inhibition of human COLO205 cells assessed tumor cell growth at 10^-5 M; design: scale not given: the % may be the effect or the level left; procedure, shortened: as §1
HCC 2998 = test: Growth inhibition of human HCC2998 cells assessed tumor cell growth at 10^-5 M; design: scale not given: the % may be the effect or the level left; procedure, shortened: as §1
HT-29 [14] = test: Growth inhibition of human HT-29 cells assessed tumor cell growth at 10^-5 M; design: scale not given: the % may be the effect or the level left; procedure, shortened: as §1
SW-620 = test: Growth inhibition of human SW620 cells assessed tumor cell growth at 10^-5 M; design: scale not given: the % may be the effect or the level left
Procedure, shortened: (§2)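 Single-dose screen at 10^-5 M across the 60 human tumor cell line panel, run to NCI standards. The value is the percent growth of each cell line in the presence of compound. Compounds active at this dose moved on to five-concentration testing (10^-4 to 10^-8 M).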

SF-268 [15] = test: Growth inhibition of human SF268 cells assessed tumor cell growth at 10^-5 M; design: scale not given: the % may be the effect or the level left; procedure, shortened: as §1
SNB-19 = test: Growth inhibition of human SNB19 cells assessed tumor cell growth at 10^-5 M; design: scale not given: the % may be the effect or the level left; procedure, shortened: as §2
SNB-75 [16] = test: Growth inhibition of human SNB75 cells assessed tumor cell growth at 10^-5 M; design: scale not given: the % may be the effect or the level left; procedure, shortened: as §2
M14 = test: Growth inhibition of human M14 cells assessed tumor cell growth at 10^-5 M; design: scale not given: the % may be the effect or the level left; procedure, shortened: as §1
MDA-MB-435 = test: Growth inhibition of human MDA-MB-435 cells assessed tumor cell growth at 10^-5 M; design: scale not given: the % may be the effect or the level left; procedure, shortened: as §1
SK-MEL-2 [17] = test: Growth inhibition of human SK-MEL-2 cells assessed tumor cell growth at 10^-5 M; design: scale not given: the % may be the effect or the level left; procedure, shortened: as §1
UACC-62 [18] = test: Growth inhibition of human UACC62 cells assessed tumor cell growth at 10^-5 M; design: scale not given: the % may be the effect or the level left; procedure, shortened: as §2
IGROV-1 [19] = test: Growth inhibition of human IGROV1 cells assessed tumor cell growth at 10^-5 M; design: scale not given: the % may be the effect or the level left; procedure, shortened: as §1
OVCAR-5 = test: Growth inhibition of human OVCAR5 cells assessed tumor cell growth at 10^-5 M; design: scale not given: the % may be the effect or the level left; procedure, shortened: as §1
786-0 [20] = test: Growth inhibition of human 786-0 cells assessed tumor cell growth at 10^-5 M; design: scale not given: the % may be the effect or the level left; procedure, shortened: as §1
TK-10 = test: Growth inhibition of human TK10 cells assessed tumor cell growth at 10^-5 M; design: scale not given: the % may be the effect or the level left; procedure, shortened: as §2
MDA-MB-231 = test: Growth inhibition of human MDA-MB-231 cells assessed tumor cell growth at 10^-5 M; design: scale not given: the % may be the effect or the level left; procedure, shortened: as §1
[21] = Growth inhibition of human Hs 578T cells assessed tumor cell growth at 10^-5 M; design: scale not given: the % may be the effect or the level left; procedure, shortened: as §1
BT-549 [22] = test: Growth inhibition of human BT549 cells assessed tumor cell growth at 10^-5 M; design: scale not given: the % may be the effect or the level left; procedure, shortened: as §1
CCRF-CEM = test: Growth inhibition of human CCRF-CEM cells
MOLT-4 = test: Growth inhibition of human MOLT4 cells
A549 = test: Growth inhibition of human A549 cells
HOP-62 = test: Growth inhibition of human HOP62 cells
NCI-H226 [23] = test: Growth inhibition of human NCI-H226 cells
NCI-H23 [24] = test: Growth inhibition of human NCI-H23 cells
NCI-H322M [25] = test: Growth inhibition of human NCI-H322M cells
[26] = read-out: LC50 (the source's name)

CC1=NN(c2cccc(Cl)c2)C(=O)/C1=C\c1c(O)ccc2ccccc12
GI50 (HCT-15): > 100 µM
CC50 (HCT-15; [26]): > 100 µM
GI50 (HT-29 [1]): > 100 µM
CC50 (HT-29 [1]; [26]): > 100 µM
GI50 (SF-268 [2]): 97.7 µM
CC50 (SF-268 [2]; [26]): > 100 µM
GI50 (SF-539): 0.01 µM
CC50 (SF-539; [26]): > 100 µM
GI50 (SNB-75 [3]): 0.9 µM
CC50 (SNB-75 [3]; [26]): > 100 µM
GI50 (SK-MEL-2 [4]): 21.8 µM
CC50 (SK-MEL-2 [4]; [26]): > 100 µM
GI50 (SK-MEL-5): > 100 µM
CC50 (SK-MEL-5; [26]): > 100 µM
GI50 (UACC-257): > 100 µM
CC50 (UACC-257; [26]): > 100 µM
GI50 (UACC-62 [5]): 39.8 µM
CC50 (UACC-62 [5]; [26]): > 100 µM
GI50 (IGROV-1 [6]): 26.9 µM
CC50 (IGROV-1 [6]; [26]): > 100 µM
GI50 (OVCAR-3): 58.8 µM
CC50 (OVCAR-3; [26]): > 100 µM
GI50 (OVCAR-4): > 100 µM
CC50 (OVCAR-4; [26]): > 100 µM
GI50 (SK-OV-3): 26.3 µM
CC50 (SK-OV-3; [26]): > 100 µM
GI50 (786-0 [7]): 21.3 µM
CC50 (786-0 [7]; [26]): > 100 µM
GI50 (ACHN): 16.9 µM
CC50 (ACHN; [26]): > 100 µM
GI50 [8]: 32.3 µM
CC50 [8, 26]: > 100 µM
GI50 (BT-549 [9]): 27.5 µM
CC50 (BT-549 [9]; [26]): > 100 µM
GI50 (T47D): > 100 µM
CC50 (T47D; [26]): > 100 µM
Activity (HL-60(TB)): 104.49%
Activity (K562): 99.09%
Activity [10]: 96.44%
Activity (NCI-H226 [11]): 1.04%
Activity (NCI-H23 [12]): -1.95%
Activity (NCI-H322M [13]): 84.08%
Activity (NCI-H522): -11.28%
Activity (COLO 205): -80.64%
Activity (HCC 2998): -22.22%
Activity (HT-29 [14]): 13.48%
Activity (SW-620): 30.97%
Activity (SF-268 [15]): 47.23%
Activity (SNB-19): 31.43%
Activity (SNB-75 [16]): 10.3%
Activity (M14): 18.24%
Activity (MDA-MB-435): 20.68%
Activity (SK-MEL-2 [17]): 38.07%
Activity (UACC-62 [18]): 82.71%
Activity (IGROV-1 [19]): 33.94%
Activity (OVCAR-5): 16.91%
Activity (786-0 [20]): -46.85%
Activity (TK-10): 17.23%
Activity (MDA-MB-231): 4.08%
Activity [21]: 82.15%
Activity (BT-549 [22]): 90.21%
GI50 (CCRF-CEM): 97.7 µM
CC50 (CCRF-CEM; [26]): > 100 µM
GI50 (MOLT-4): > 100 µM
LC50 (MOLT-4): > 100 µM
GI50 (A549): > 100 µM
CC50 (A549; [26]): > 100 µM
GI50 (HOP-62): 31.6 µM
CC50 (HOP-62; [26]): > 100 µM
GI50 (NCI-H226 [23]): 47.8 µM
CC50 (NCI-H226 [23]; [26]): > 100 µM
GI50 (NCI-H23 [24]): > 100 µM
LC50 (concentration killing 50% of cells) (NCI-H23 [24]): > 100 µM
GI50 (NCI-H322M [25]): > 100 µM
CC50 (NCI-H322M [25]; [26]): > 100 µM
